Experimental data collected from several papers.
Each line is one published result; the experiments were not run side by side.
Cell line: A549
Observed: cell growth or viability

Compound	method	time	IC50
COc1cccc2c1C(=O)c1c(O)c3c(c(O)c1C2=O)C[C@@](O)(C(=O)CO)C[C@@H]3O[C@H]1C[C@H](N)[C@H](O)[C@H](C)O1	MTT	48 h	5.06 µM
NNC(=O)c1ccncc1	MTT	72 h	> 450 µM
COc1ccc2c(c1)/C(=N/NC(=O)c1cc3ccccc3[nH]1)C(=O)N2C			1.93 µM
C=C(Cl)C(=O)Nc1cc(Nc2nc(N3CCSCC3)c3sccc3n2)c(OC)cc1N(C)CCN(C)C	MTT		0.098 µM
COc1ccc(NC(=O)Nc2ccc(OCc3nccc(OC)c3OC)cc2)cc1	MTT	72 h	16.7 µM
CCOC(=O)/C=C1\S/C(=N\C(=O)c2ccc3ccccc3c2)N(C2CCCCC2)C1=O		48 h	13.8 µM
COc1ccc(-c2nc(C(=O)Nc3nnc(-c4cc5ccccc5[nH]4)s3)cc3c2[nH]c2ccccc23)cc1	MTT	72 h	2.82 µM
CCc1c2c(nc3ccc(OC(=O)N4CCC(N5CCCCC5)CC4)cc13)-c1cc3c(c(=O)n1C2)COC(=O)[C@]3(O)CC	SRB	72 h	9.5 µM
Brc1ccc(Nc2nc(NCc3ccccc3)nc(NCc3ccccc3)n2)cc1	SRB	72 h	14.9 µM
COc1ccccc1OCCNCC(O)COc1cccc2[nH]c3ccccc3c12 (stereo not shown)	CCK-8	72 h	22.9 µM
CCOc1cc(OCC)cc(C(=O)O[C@@H]2CN3Cc4c(cc5c(c4OC)OCO5)[C@@]24C=C[C@H](OC)C[C@@H]34)c1	WST-1		> 10 µM
COc1cc2ncnc(Nc3ccc(F)c(Cl)c3)c2cc1NC(=O)N/N=C/c1cccn1CCCN1CCCCC1	MTT	72 h	3.08 µM
C=CC(=O)Nc1cc(Nc2nc(N3CCc4sccc4C3)c3sccc3n2)c(OC)cc1N1CCN(C)CC1	MTT		1.96 µM
CC1=C(O)C(=O)C=C2C1=CC=C1[C@@]2(C)CC[C@@]2(C)[C@@H]3C[C@](C)(C(=O)OCCCCCO)CC[C@]3(C)CC[C@]12C	MTT	48 h	> 100 µM
Oc1ncnc2cc(Nc3nc(-c4ccc(F)cc4)cs3)ccc12	MTT		19 µM
CNC(=O)c1cc(Oc2ccc(NC(=O)Nc3ccc(Cl)c(C(F)(F)F)c3)cc2)ccn1	MTT	72 h	2.12 µM
C=CC(=O)Nc1cc(Nc2nc(N3CCOCC3)c3sccc3n2)c(OC)cc1N(C)CCN(C)C	MTT		> 50 µM
COc1ccccc1/C=C/CNCC(O)COc1ccccc1 (stereo not shown)	CCK-8	72 h	17.4 µM
O=C(N/N=C/c1cccn1CCN1CCCCC1)Nc1cc2c(Nc3ccc(F)c(Cl)c3)ncnc2cc1O[C@H]1CCOC1	MTT	72 h	3.58 µM
O=C(NCCc1ccccc1)NNC(=O)c1ccc(Nc2nccc(-c3cccnc3)n2)cc1	MTT		23.7 µM
CC(C)Cc1ccc(-c2nn(-c3ccc(S(C)(=O)=O)cc3)cc2/C=N/N=c2\[nH]c(-c3ccc(Br)cc3)cs2)cc1	MTT	48 h	15.3 µM
COc1cc2ncnc(Nc3ccc(F)c(Cl)c3)c2cc1NC(=O)N/N=C/c1cccn1CCN1CCOCC1	MTT	72 h	0.58 µM
